Apaf-1 inh: human Apaf-1 inhibition | O14727 | reconstituted apoptosome caspase-3 activity, DEVD-Rh110 fluorescence | inhibition, % at 20 µM | 330,000 compounds, 0.71% hits | AID 489030; active = inhibition of at least 40% at 20 µM
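Assay system: Apoptosome proteins | Medium: pH 7.5 Hepes buffer with CHAPS, BSA, DTT | Also added: Cytochrome c and DEVD-Rh110 substrate | Times: 30 min plus 50 min, RT | Detection: Rhodamine 110 fluorescence at Ex 480/Em 540 nm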
GSTO1 inh: GSTO1 inhibition, counter-screen for RBBP9 inhibitors. P78417. recombinant GSTO1, activity-based probe fluorescence polarization. inhibition, % at 5.96 µM. 300,000 compounds, 1.1% hits;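 active = inhibition above the campaign mean inhibition plus 3 SD, cut at about 35% in these data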
Target sequence (P78417 whole entry, looked up): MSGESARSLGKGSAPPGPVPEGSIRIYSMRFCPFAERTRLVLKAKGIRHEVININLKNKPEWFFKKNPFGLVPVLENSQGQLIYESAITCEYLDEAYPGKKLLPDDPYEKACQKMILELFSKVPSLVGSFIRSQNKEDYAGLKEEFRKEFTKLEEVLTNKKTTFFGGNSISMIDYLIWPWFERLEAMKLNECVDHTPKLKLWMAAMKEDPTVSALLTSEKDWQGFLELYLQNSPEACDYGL
Redox H2O2 prof: compounds producing H2O2 with reducing agent – biochemical, NIH compound library profiling, artefact control for MLSCN library redox annotation, primary screen; DTT-dependent redox cycling H2O2, phenol red/HRP absorbance; 100% = 100 µM peroxide control, 0% = buffer; activation, % at 10 µM; 200,000 compounds, 0.03% hits;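 active = activation of at least 50% relative to the plate's high and low controls in the primary single-dose screen; inactive = activation below 50%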;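 note: compound incubated with DTT at 0.8 mM final as the reducing agent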
HKDC1 inhibitor: blocks human hexokinase HKDC1 activity. Q2TB90. recombinant HKDC1, G6PDH/diaphorase resazurin coupled fluorescence. inhibition, % at 20 µM. 340,000 compounds, 0.16% hits;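 active = inhibition above about 35% when tested at 20 µM, limit read from the data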
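Test system: recombinant HKDC1 (HK5) hexokinase enzyme, produced in-house / Doses: 20 µM test compound, 1% DMSO / Timing: 90 min, room temperature / Detection: G6PDH/diaphorase-coupled fluorescence, 1 mM NADP, 100 µM resazurin, 525/613 nm / Control set: DMSO wells with and without enzyme mix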
UBC9 SUMO inh: SUMOylation inhibition; inhibition, % at 35 µM; 290,000 compounds, 0.36% hits; HTRF SUMOylation assay, SAE1/SAE2 + UBC9, in vitro; in the data active = inhibition above about 50%, passing the limit was not always enough
Target sequence (P63279 whole entry, looked up): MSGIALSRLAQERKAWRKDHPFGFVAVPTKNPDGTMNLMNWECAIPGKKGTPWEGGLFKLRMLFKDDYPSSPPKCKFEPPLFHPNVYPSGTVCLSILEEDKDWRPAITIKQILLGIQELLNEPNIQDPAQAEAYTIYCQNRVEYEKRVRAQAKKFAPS
Apaf-1 inh conf2: Apaf-1 inhibition, single-dose confirmed | inhibition, % at 20 µM | 1,800 compounds, 25% hits | shares compounds with Apaf-1 inh | reconstituted apoptosome, caspase-3 DEVD-Rh110 fluorescence;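 active = mean inhibition of at least 40% at 20 µM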
Rh110 interf inh: counter-screen for Apaf-1 inhibitors: fluorescence interference; shares compounds with Apaf-1 inh; Rh110 fluorescence interference, quenched caspase reaction; activation (fluorescence interference), % at 20 µM; 1,800 tested, under 10 active;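 active = signal rise of 40% or more at 20 µM, treated as a fluorescence artifact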
Apaf1 inh interf: counter-screen for Apaf-1 inhibitors: fluorescence interference, dose response. fluorescence interference counterscreen, Apaf-1 assay format. shares compounds with Apaf-1 inh. 460 tested, under 10 active. IC50, µM; call rule not given here
HKDC1 act conf2: confirmation of human HKDC1 activators. shares compounds with HKDC1 inhibitor. recombinant HKDC1, G6PDH/diaphorase resazurin fluorescence; stronger effect = lower value. inhibition, % at 20 µM. 740 compounds, 14% hits. AID 504708;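 active = inhibition at or below a set negative limit, negative inhibition meaning the enzyme was activated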
Of the large screens only hits and unclear results are named; the others gave an inactive call (follow-up assays come after a bar, where shown). A selection: hits, their analogues and other compounds. The true share with any hit is near 1.4%.

COC(=O)C1=C(c2ccccc2OCc2ccccc2)C[C@@H]2CC[C@H]1N2C(=O)NC1CCN(Cc2ccccc2)CC1	none (no result: GSTO1 inh, Redox H2O2 prof, UBC9 SUMO inh)
COc1cc(CC2(CCc3ccncc3)C(=O)NC(=O)NC2=O)cc(OC)c1OC	none
O=[N+]([O-])c1ccc(NCCCN2CCOCC2)c2ncccc12	Apaf-1 inh 40 | Apaf-1 inh conf2 inactive | Rh110 interf inh inactive
Nc1cnn(-c2ccccc2)c(=O)c1Cl	HKDC1 inhibitor 45 (no result: Redox H2O2 prof) | HKDC1 act conf2 inactive
COCc1cc(OC(=O)N(C)C)nc(-c2ccccc2)n1	none (no result: Redox H2O2 prof)
Ic1ccccc1CN[C@@H]1C2CCN(CC2)[C@@H]1C(c1ccccc1)c1ccccc1	Apaf-1 inh 50 (no result: Redox H2O2 prof, UBC9 SUMO inh) | Apaf-1 inh conf2 inactive | Rh110 interf inh inactive
COc1ccc(/C=C/C(=O)NC(=S)N2C[C@H]3C[C@H](C2)c2cccc(=O)n2C3)cc1OC	none (no result: Redox H2O2 prof)
COCCNC(=O)c1c(N)n(Cc2ccco2)c2nc3ccccc3nc12	none
Cc1cccc(N2C(=O)NC(=O)/C(=C\c3ccc4c(c3)CCCN4Cc3ccccc3)C2=O)c1	HKDC1 inhibitor 45 | HKDC1 act conf2 inactive
NCCc1ccc(OCc2ccccc2)c(OCc2ccccc2)c1	Apaf-1 inh 46 (no result: GSTO1 inh, Redox H2O2 prof, UBC9 SUMO inh) | Apaf-1 inh conf2 inactive | Rh110 interf inh inactive
O=[N+]([O-])c1ccc(NCc2ccc(Cl)cc2)c2ccncc12	Apaf-1 inh 79 (no result: Redox H2O2 prof) | Apaf-1 inh conf2 inactive | Rh110 interf inh inactive
O=[N+]([O-])c1ccc(N2CCCNCC2)c2ncccc12	Apaf-1 inh 45 (no result: Redox H2O2 prof) | Apaf-1 inh conf2 inactive | Rh110 interf inh inactive
CCC(C)NC(=O)c1c(N)n(CCCOC)c2nc3ccccc3nc12 (configuration not stated)	Apaf-1 inh 91, GSTO1 inh 61 | Apaf-1 inh conf2 59 | Rh110 interf inh inactive | Apaf1 inh interf inactive
Cc1cc(/C=C2\C(=O)NC(=O)N(c3ccccc3F)C2=O)c(C)n1-c1cc(C(=O)O)cc(C(=O)O)c1	none (no result: Redox H2O2 prof)
COC(=O)C1=C(c2cccc(OCc3ccccc3)c2)C[C@@H]2CC[C@H]1N2C(=O)NC1CCN(Cc2ccccc2)CC1	Apaf-1 inh 48 (no result: GSTO1 inh, Redox H2O2 prof, UBC9 SUMO inh) | Apaf-1 inh conf2 inactive | Rh110 interf inh inactive
NCCNc1ccc([N+](=O)[O-])c2cccnc12	none
C=CCn1c(C)c(C=C2C(=O)NC(=O)NC2=O)c2ccccc21	none (no result: Redox H2O2 prof)
Cc1cccc(N2C(=O)NC(=O)/C(=C\c3cc(C)n(-c4sc5c(c4C#N)CCCC5)c3C)C2=O)c1C	HKDC1 inhibitor 72 | HKDC1 act conf2 inactive
COCCCn1c(N)c(C(=O)Nc2sc3c(c2C(=O)OC)CCCC3)c2nc3ccccc3nc21	Apaf-1 inh 90 | Apaf-1 inh conf2 inactive | Rh110 interf inh inactive
Cc1cc(Cl)ccc1C(=O)C1CCCN(C2CCSCC2)C1 (configuration not stated)	none
COc1cc2c3cc1Oc1c(OC)c(OC)cc4c1[C@H](Cc1ccc(cc1)Oc1cc(ccc1O)C[C@H]3N(C)CC2)N(C)CC4	none (no result: GSTO1 inh, Redox H2O2 prof, UBC9 SUMO inh)
CC1=NN(c2ccccc2)C(=O)C1/C=C1/C(=O)NC(=O)N(c2cccc(C)c2)C1=O (configuration not stated)	none (no result: Apaf-1 inh, GSTO1 inh, HKDC1 inhibitor)
Cc1c2ccncc2c(C)c2c1[nH]c1ccccc12	Apaf-1 inh 67 | Apaf-1 inh conf2 inactive | Rh110 interf inh inactive
COc1cc2c(cc1OC)-c1c(OC)c(OC)c(OC)c3ccnc(c13)C2=O	HKDC1 inhibitor 50 | HKDC1 act conf2 inactive
Cc1cc(Cl)nc(N)n1	none
O=[N+]([O-])O[C@H]1CO[C@H]2[C@@H]1OC[C@H]2O[N+](=O)[O-]	none (no result: Redox H2O2 prof, UBC9 SUMO inh)
COc1cc(C[C@@H](C)N)c(OC)cc1I	none (no result: Redox H2O2 prof)
COc1cc(C(C)=O)ccc1OC(=O)N(C)c1ccccc1	none (no result: Redox H2O2 prof)
O=[N+]([O-])c1ccc(N2CCCCC2)c2ncccc12	none
C=CC[C@@H](CC/C=C/C=C/CC/C=C\[C@@H]1CSC([C@@H]2C[C@@H]2C)=N1)OC	none (no result: GSTO1 inh, Redox H2O2 prof, UBC9 SUMO inh)
O=[N+]([O-])c1ccc(C(c2ccc([N+](=O)[O-])cc2)c2ccc([N+](=O)[O-])cc2)cc1	none (no result: Apaf-1 inh, GSTO1 inh, Redox H2O2 prof, UBC9 SUMO inh)
Cc1[nH]n(-c2ccccc2)c(=O)c1C(c1ccc([N+](=O)[O-])cc1)c1c(C)[nH]n(-c2ccccc2)c1=O	Apaf-1 inh 79, GSTO1 inh 59 | Apaf-1 inh conf2 inactive | Rh110 interf inh inactive
CCCCOCCCn1c(N)c(C(=O)OC(C)COC)c2nc3ccccc3nc21 (configuration not stated)	none
Cc1nc(SCc2c(Cl)cccc2Cl)nc(OC(=O)N(C)C)c1C	none (no result: Redox H2O2 prof)
COCCNC(=O)c1c(NC(=O)c2ccco2)n(Cc2ccccc2)c2nc3ccccc3nc12	Apaf-1 inh 53 | Apaf-1 inh conf2 inactive | Rh110 interf inh inactive
Fc1ccc(C(OCCN2CCCC2)c2ccc(F)cc2)cc1	none
COc1cc2c3c(c1OC)Oc1ccc(cc1)C[C@H]1c4c(cc(OC)c(OC)c4Oc4ccc(cc4)C[C@@H]3N(C)CC2)CCN1C	Apaf-1 inh 45 (no result: GSTO1 inh, Redox H2O2 prof, UBC9 SUMO inh) | Apaf-1 inh conf2 inactive | Rh110 interf inh inactive
COCCCn1c(N)c(C(=O)Nc2ccccc2)c2nc3ccccc3nc21	Apaf-1 inh 51 (no result: Redox H2O2 prof) | Apaf-1 inh conf2 inactive | Rh110 interf inh inactive
c1ccc(CCCN2CCN(CCOC(c3ccccc3)c3ccccc3)CC2)cc1	Apaf-1 inh 51 (no result: Redox H2O2 prof, UBC9 SUMO inh) | Apaf-1 inh conf2 inactive | Rh110 interf inh inactive
CCOC(=O)c1c(-n2c(C)cc(C=C3C(=O)NC(=O)NC3=O)c2C)sc2c1CCCC2	HKDC1 inhibitor 41 | HKDC1 act conf2 inactive
COC(=O)C1=C(c2ccc(Cl)c(C(F)(F)F)c2)C[C@@H]2CC[C@H]1N2C(=O)NCCOc1ccc(OC)cc1	Apaf-1 inh 40 (no result: GSTO1 inh, Redox H2O2 prof, UBC9 SUMO inh) | Apaf-1 inh conf2 inactive | Rh110 interf inh inactive
CCCC(=O)N(C)C1=Nc2ccc(Cl)cc2C(c2ccccc2)=[N+]([O-])C1	none (no result: Redox H2O2 prof)
COC(=O)C1=C(c2ccc(F)cc2OCc2ccccc2)C[C@@H]2CC[C@H]1N2C(=O)NC1CCN(Cc2ccccc2)CC1	Apaf-1 inh 53 (no result: GSTO1 inh, Redox H2O2 prof, UBC9 SUMO inh) | Apaf-1 inh conf2 inactive | Rh110 interf inh inactive
COCCCn1c(N)c(C(=O)OC(C)COC)c2nc3ccccc3nc21 (configuration not stated)	Apaf-1 inh 74 | Apaf-1 inh conf2 inactive | Rh110 interf inh inactive

Bioassay records: PubChem BioAssay, several laboratories
